According to PubChem BioAssay AID588749 (Vanderbilt Specialized Chemistry Center, 2011):
Values belong to the compound of their own block, whether it stands above or below them. Active and inactive are the calls of the source.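 Rule for the calls: active = a clear dose-dependent calcium response in rat M1 cells, with a fitted half-maximal potency; inactive = the rest.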

Target: Muscarinic acetylcholine receptor M1 (Rattus norvegicus) (UniProt P08482)
Assay: potentiation of ACh at rat M1 – CHO cells, calcium fluorescence, counter-screen for M4 PAM project, dose response (AID 588749)
Details: Fluo-4 calcium fluorescence
In short: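 material = rat M1 CHO cells | reagent = ACh at EC20 then EC80 | incubation = 144 s compound pre-incubation, 37 °C | technique = Fluo-4 calcium fluorescence | read-out = % max ACh response and EC50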

Sequence of Muscarinic acetylcholine receptor M1 (Rattus norvegicus) (P08482 whole entry, looked up): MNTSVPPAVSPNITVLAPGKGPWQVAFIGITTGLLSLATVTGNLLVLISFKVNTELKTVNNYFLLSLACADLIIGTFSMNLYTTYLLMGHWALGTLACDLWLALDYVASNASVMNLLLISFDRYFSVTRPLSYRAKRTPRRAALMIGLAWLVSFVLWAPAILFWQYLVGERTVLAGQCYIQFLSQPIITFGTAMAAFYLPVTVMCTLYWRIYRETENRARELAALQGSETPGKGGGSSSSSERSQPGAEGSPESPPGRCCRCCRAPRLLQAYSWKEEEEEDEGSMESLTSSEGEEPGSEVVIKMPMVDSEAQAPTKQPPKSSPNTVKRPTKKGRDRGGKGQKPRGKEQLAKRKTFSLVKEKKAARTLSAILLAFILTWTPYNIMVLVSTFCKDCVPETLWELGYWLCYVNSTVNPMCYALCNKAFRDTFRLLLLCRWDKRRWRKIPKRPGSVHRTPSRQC

- percent of ACh max response (at 45.3 µM (top of the series)): inactive
Structure (SMILES): Cc1nc2sc(C(=O)NCc3cccnc3)c(N)c2c(C)c1Cl

- percent of ACh max response (at 30 µM (top of the series)): inactive
Structure (SMILES): Cc1nc2sc(C(=O)NCc3nccs3)c(N)c2c(C)c1Cl

- percent of ACh max response (at 30 µM (top of the series)): inactive
Structure (SMILES): Cc1nc2sc(C(=O)NCc3ccncn3)c(N)c2c(C)c1Cl

- percent of ACh max response (at 45.3 µM (top of the series)): inactive
Structure (SMILES): Cc1nc2sc(C(=O)NCc3ccncc3)c(N)c2c(C)c1Cl

- percent of ACh max response (at 36.8 µM (top of the series)): inactive
Structure (SMILES): Cc1nc2sc(C(=O)NCc3ccc4c(c3)OCO4)c(N)c2c(C)c1Cl

More lines, now with the values behind:

Structure (SMILES): Cc1nc2sc(C(=O)NCc3cccc(F)c3F)c(N)c2c(C)c1Cl
- percent of ACh max response (at 30 µM (top of the series)): inactive

Structure (SMILES): Cc1nc2sc(C(=O)NCCc3ccncc3)c(N)c2c(C)c1Cl
- percent of ACh max response (at 30 µM (top of the series)): inactive

Structure (SMILES): Cc1nc2sc(C(=O)NC3CC3)c(N)c2c(C)c1Cl
- EC50: 0.943 µM

Structure (SMILES): Cc1nc2sc(C(=O)NCc3ccccc3)c(N)c2c(C)c1Cl
- percent of ACh max response (at 37.4 µM (top of the series)): inactive
